Laboratory results taken from ChEMBL document CHEMBL3997826, “Discovery and characterization of novel indole and 7-azaindole derivatives as inhibitors of β-amyloid-42 aggregation for the treatment of Alzheimer's disease” (Bioorg Med Chem Lett, 2017).

How the values were obtained:
[1] = molecular target: T1, Amyloid-beta precursor protein (Homo sapiens, UniProt P05067); assay: Inhibition of HFIP-pretreated amyloid beta (1 to 42 residues) (unknown origin) aggregation at 1:10 protein to compound ratio after 24 hrs by ThT fluorescence assay relative to control; conditions: concentration not given here
Outline: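 A crude Aβ1-42 peptide film at 33 µM was mixed with compound at 330 µM, a 1:10 molar ratio, and aggregation was read by thioflavin-T fluorescence. Values are percent of the DMSO-only Aβ1-42 aggregation control, as the mean ± SD of two independent experiments.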

[2] = Permeability from apical to basolateral side in human Caco2 cells; type: ADME, cell-based; conditions: Caco-2, read-out: permeability
Outline: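 Apical-to-basolateral permeability was reported in cm/s. The efflux ratio was used to judge P-gp substrate status.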

[3] = Metabolic stability in human liver microsomes assessed as parent compound remaining after 1 hr; type: ADME, microsome; conditions: read-out: Stability
Outline: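 Compounds were incubated with human or mouse liver microsomes for 1 h at 37 °C. The read-out was the percentage of parent compound remaining.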

[4] = molecular target: T1, Amyloid-beta precursor protein; assay: Inhibition of HFIP-pretreated amyloid beta (1 to 42 residues) (unknown origin) aggregation after 24 hrs by ThT fluorescence assay
Liver = assay: Drug metabolism in human liver microsomes assessed as oxidation of indole-3 position; type: ADME, microsome
[5] = Half life in human liver microsomes; type: ADME, microsome

T1 sequence (P05067 whole entry, the tested form may be a part): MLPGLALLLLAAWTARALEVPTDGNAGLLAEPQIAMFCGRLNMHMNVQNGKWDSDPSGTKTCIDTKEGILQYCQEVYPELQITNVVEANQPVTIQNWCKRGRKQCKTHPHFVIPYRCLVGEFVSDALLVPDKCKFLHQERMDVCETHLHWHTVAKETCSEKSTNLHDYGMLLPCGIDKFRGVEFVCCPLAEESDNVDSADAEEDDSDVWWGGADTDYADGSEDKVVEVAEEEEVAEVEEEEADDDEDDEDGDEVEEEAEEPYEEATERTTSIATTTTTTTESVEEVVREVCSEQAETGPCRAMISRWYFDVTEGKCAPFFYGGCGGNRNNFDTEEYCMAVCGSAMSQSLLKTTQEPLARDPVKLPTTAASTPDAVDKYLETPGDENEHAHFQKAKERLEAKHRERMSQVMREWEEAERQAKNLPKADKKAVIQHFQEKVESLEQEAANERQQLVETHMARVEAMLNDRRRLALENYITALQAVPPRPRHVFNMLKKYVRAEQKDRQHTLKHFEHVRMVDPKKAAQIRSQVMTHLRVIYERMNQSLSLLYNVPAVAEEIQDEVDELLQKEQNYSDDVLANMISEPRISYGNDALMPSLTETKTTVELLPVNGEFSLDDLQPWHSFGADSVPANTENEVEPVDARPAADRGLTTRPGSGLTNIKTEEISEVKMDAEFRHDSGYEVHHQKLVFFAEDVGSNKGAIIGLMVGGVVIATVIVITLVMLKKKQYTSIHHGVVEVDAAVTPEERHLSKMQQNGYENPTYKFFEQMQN

With `c1cc2c(C3CCNCC3)c[nH]c2cc1Nc1ccc2c(C3CCNCC3)c[nH]c2c1` the inhibition [1] was > 90%, the Papp A→B [2] was 0.01 ×10⁻⁶ cm/s and the remaining at 1 h [3] was 89%.
`Fc1cc(F)cc(Nc2cnc3cc[nH]c3c2)c1` showed an inhibition [1] of 52%.
`c1cc2cc(Nc3ccc4cc[nH]c4n3)ccc2[nH]1` gave an inhibition [1] of 97%.
For `CN1CCC(c2c[nH]c3cc(Nc4ccc5[nH]cc(C6CCN(C)CC6)c5c4)ccc23)CC1`, the inhibition [1] was > 90% and the IC50 [4] was 15.3 µM.
With `c1cc2c(C3CCNCC3)c[nH]c2cc1Nc1ccc2c(C3CCNCC3)c[nH]c2n1` the inhibition [1] was > 90% and the IC50 [4] was 25.6 µM.
For `COc1ccc(Nc2ccc3c(C4CCN(C)CC4)c[nH]c3c2)cc1OC`, the inhibition [1] was 81 to 93% and the IC50 [4] was 25 µM.
`CN1CCC(c2c[nH]c3cc(Nc4ccc(F)c(F)c4)ccc23)CC1` showed an inhibition [1] of 81 to 93% and an IC50 [4] of 48 µM.
In the case of `Fc1ccc(Nc2ccc3c(C4CCNCC4)c[nH]c3n2)cc1F`, the inhibition [1] is reported as 81 to 93% and the IC50 [4] is reported as 30 µM.
`Fc1ccc(Nc2ccc3c(C4CCNCC4)c[nH]c3c2)cc1F` gave an inhibition [1] of 81 to 93% and an IC50 [4] of 24 µM.
With `c1cc2ncc(Nc3ccc4cc[nH]c4n3)cc2[nH]1` the inhibition [1] was 98%, the IC50 [4] was 23.8 µM and the Drug metabolism (Liver) was “Metabolite_Detected”. The half-life [5] was 11 min.
With `CN1CCC(c2c[nH]c3ccc(Nc4ccc5c(C6CCNCC6)c[nH]c5n4)cc23)CC1` the inhibition [1] was > 90%, the Papp A→B [2] was 0.02 ×10⁻⁶ cm/s and the remaining at 1 h [3] was 95%.
For `c1cc2c(C3CCNCC3)c[nH]c2cc1Nc1ccc2[nH]cc(C3CCNCC3)c2c1`, the inhibition [1] was > 90% and the IC50 [4] was 26.6 µM.
Work on `FC(F)(F)c1ccc(Nc2ccc3c(C4CCNCC4)c[nH]c3c2)cn1` yielded an inhibition [1] of 81 to 93% and an IC50 [4] of 24 µM.
`c1cc2ccc(Nc3ccc4cc[nH]c4n3)cc2[nH]1` gave an inhibition [1] of 75%.
With `c1cc2ccc(Nc3ccc4cc[nH]c4c3)cc2[nH]1` the inhibition [1] was 96%.
Work on `Fc1cc(F)cc(Nc2ccc3cc[nH]c3n2)c1` yielded an inhibition [1] of 60%.
Work on `Fc1ccc(Nc2ccc3cc[nH]c3n2)cc1` yielded an inhibition [1] of 52%.
For `N#Cc1c[nH]c2nc(Nc3ccc4c(C5CCNCC5)c[nH]c4c3)ccc12`, the inhibition [1] was > 90% and the IC50 [4] was 17.8 µM.
For `Cn1cc(C2CCNCC2)c2ccc(Nc3ccc(F)c(F)c3)cc21`, the inhibition [1] was 81 to 93% and the IC50 [4] was 42 µM.
With `c1ccc(Nc2ccc3cc[nH]c3n2)nc1` the inhibition [1] was 71%.
For `c1cc2ccc(NC3CCNCC3)nc2[nH]1`, the inhibition [1] was 48%.
With `c1cc2ccc(Nc3ccc4cc[nH]c4n3)nc2[nH]1` the inhibition [1] was 75%.
With `c1cc2cc(Nc3ccc4cc[nH]c4c3)ccc2[nH]1` the inhibition [1] was 94%.
For `CN1CCC(c2c[nH]c3cc(Nc4ccc5c(C6CCN(C)CC6)c[nH]c5c4)ccc23)CC1`, the inhibition [1] was > 90%.
With `c1cc2cc(Nc3ccc4cc[nH]c4n3)cnc2[nH]1` the inhibition [1] was 86%.
